# Measured values: ChEMBL document CHEMBL4024775, “Quinazolinone-Based Anticancer Agents: Synthesis, Antiproliferative SAR, Antitubulin Activity, and Tubulin Co-crystal Structure” (J Med Chem, 2018)
# Activity calls are given as the source filed them. No cut-off for these calls is given here.
# What was measured:
# [1] = system: MDA-MB-231; experiment: Antiproliferative activity against human MDA-MB-231 cells after 96 hrs by WST-1 cell proliferation assay; type: functional; details: MDA-MB-231, 96 h
# Summary of the method: (§1)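 Cells kept in RPMI-1640 with 10% FBS, penicillin and streptomycin at 37 °C, 5% CO2. Seeded at 5000 cells/well and exposed to 10-9–10-4 M compound or vehicle for 96 h. Live cells were read by WST-1. Viability was taken as percent of mean control and used to derive GI50. Triplicate experiments, mean values.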
# [2] = system: DU-145; experiment: Antiproliferative activity against human DU145 cells after 96 hrs by WST-1 cell proliferation assay; type: functional; details: DU-145, 96 h; summary of the method: as §1
# [3] = biological target: T1, Steryl-sulfatase (Homo sapiens) (UniProt P08842); experiment: Inhibition of STS in human JEG3 cells at 100 uM using [6,7-3H]E1S as substrate after 3 hrs by liquid scintillation spectrometry; type: cell-based
# T1 sequence (whole entry): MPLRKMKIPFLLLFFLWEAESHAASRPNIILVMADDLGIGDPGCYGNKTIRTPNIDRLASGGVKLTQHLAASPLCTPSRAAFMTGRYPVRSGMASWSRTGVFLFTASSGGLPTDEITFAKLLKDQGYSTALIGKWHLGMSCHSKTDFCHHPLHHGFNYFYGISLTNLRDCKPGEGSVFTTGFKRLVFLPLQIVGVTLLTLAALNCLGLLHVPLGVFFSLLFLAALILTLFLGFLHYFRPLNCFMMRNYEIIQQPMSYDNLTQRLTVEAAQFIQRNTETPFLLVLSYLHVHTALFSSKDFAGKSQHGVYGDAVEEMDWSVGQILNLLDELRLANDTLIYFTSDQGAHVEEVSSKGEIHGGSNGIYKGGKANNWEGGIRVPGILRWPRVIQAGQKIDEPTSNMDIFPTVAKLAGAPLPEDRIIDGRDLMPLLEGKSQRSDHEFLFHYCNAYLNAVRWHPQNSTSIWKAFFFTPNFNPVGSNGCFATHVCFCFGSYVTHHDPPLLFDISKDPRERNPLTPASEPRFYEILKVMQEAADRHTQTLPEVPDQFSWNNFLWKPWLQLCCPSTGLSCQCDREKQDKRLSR
# Summary of the method: (§2)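 JEG-3 cells were lysed in RIPA buffer and protein measured by BCA. Lysate (50 µg protein) was incubated 3 h in PBS with [6,7-3H]E1S at 20 µM final (unlabeled E1S added), with or without inhibitor. [4-14C]E1 tracked procedural losses. E1 was separated by toluene partition and counted by scintillation. Activity taken as pmol E1/h/mg protein and expressed as percent inhibited.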
# [4] = biological target: T1, Steryl-sulfatase (Homo sapiens); experiment: Inhibition of STS in human JEG3 cells at 10 uM using [6,7-3H]E1S as substrate after 3 hrs by liquid scintillation spectrometry; type: cell-based; summary of the method: as §2
# [5] = organism: Bos taurus; experiment: Inhibition of [3H]colchicine binding to bovine brain tubulin at 5 uM after 10 mins by DEAE-cellulose filter method relative to control
# Summary of the method: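 Bovine brain tubulin 0.1 mg/mL (1.0 µM) with 5.0 µM [3H]colchicine and inhibitor at 5.0 µM, incubated 10 min at 37 °C. CA-4 served as comparator.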
# [6] = Inhibition of bovine brain tubulin polymerization preincubated for 15 mins followed by GTP addition measured after 20 mins by spectrophotometric analysis; design: species or system Bos taurus
# Summary of the method: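 Bovine brain tubulin 1.0 mg/mL (10 µM) was preincubated without GTP with varied compound concentrations for 15 min at 30 °C, then chilled and given GTP (0.4 mM final). After a 0 °C baseline, turbidity rise was followed for 20 min after a jump to 30 °C. IC50 is the concentration that halves the turbidity increase.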
# [7] = system: RPMI-8226; experiment: Antitumor activity against human RPMI8226 cell lines xenografted in NCr-nude mouse assessed as tumor growth inhibition at 20 mg/kg, po for 28 days measured on day 53; type: functional; details: RPMI-8226, po, read-out: TGI
# Summary of the method: (§3)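 Female NCr-nude mice, 4-6 weeks old. 6 x 10^6 tumor cells mixed with an equal volume of Matrigel were implanted subcutaneously in the left flank. At about 100 mm3, mice were randomized into 3 groups of 6. Oral vehicle or compound given for 28 days. Tumor weight estimated as (w2 x l)/2 and read at day 53, 18 days after dosing ended.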
# [8] = system: RPMI-8226; experiment: Antitumor activity against human RPMI8226 cell lines xenografted in NCr-nude mouse assessed as tumor growth inhibition at 40 mg/kg, po for 28 days measured on day 53; type: functional; details: RPMI-8226, po, read-out: TGI; summary of the method: as §3
# [9] = system: MDA-MB-231; experiment: Antiproliferative activity against human MDA-MB-231 cells after 48 hrs by MTT assay; type: functional; details: MDA-MB-231, 48 h
GI50 [1] [µM],GI50 [2] [µM],inhibition [3],Structure (SMILES),also measured
34,33,–,COc1cccc(CN2Cc3cc(OC)c(OS(N)(=O)=O)cc3NC2=O)c1,–
7.4,60,20 to 25%,COc1cc2c(cc1OS(N)(=O)=O)NC(=O)N(Cc1ccccc1C)C2,–
–,–,Active,COc1cc(CN2CCc3cc(O)ccc3C2)cc(OC)c1OC,–
0.2,0.5,70 to 80%,COc1cc2c(cc1OS(N)(=O)=O)NC(=O)N(Cc1ccccc1Cl)C2,inhibition [5]: 43%; inhibition [4]: Active; IC50 [6]: 5 µM
> 100,> 100,inactive,COc1ccc(CN2Cc3cc(OC)c(OS(N)(=O)=O)cc3NC2=O)cc1,–
9.3,8.4,–,COc1cc2c(cc1O)NC(=O)N(Cc1cc(OC)c(OC)c(OC)c1)C2,–
–,–,Active,CCc1cc2c(cc1OS(N)(=O)=O)CCN(Cc1cc(Br)c(OC)c(OC)c1)C2,–
–,–,Active,CCc1cc2c(cc1OS(N)(=O)=O)CCN(Cc1cc(OC)c(OC)c(OC)c1)C2,–
0.2,0.3,70 to 80%,COc1ccccc1CN1Cc2cc(OC)c(OS(N)(=O)=O)cc2NC1=O,inhibition in vivo at 20 mg/kg [7]: 27%; inhibition in vivo at 40 mg/kg [8]: 31%; inhibition [5]: 55%; inhibition [4]: Active; IC50 [6]: 2.5 µM
4.5,4.8,20 to 25%,COc1cc2c(cc1OS(N)(=O)=O)NC(=O)N(Cc1ccccc1F)C2,–
0.4,0.8,inactive,COc1cc2c(cc1OS(N)(=O)=O)NC(=O)N(Cc1cccc(OC)c1OC)C2,IC50 [6]: 8.6 µM
0.05,0.05,inactive,COc1ccc(OC)c(CN2Cc3cc(OC)c(OS(N)(=O)=O)cc3NC2=O)c1,inhibition [5]: 61%; IC50 [6]: 2.5 µM
–,–,Active,COc1cc(CN2CCc3cc(OS(N)(=O)=O)ccc3C2)cc(OC)c1OC,–
0.1,0.1,inactive,COc1cc2c(cc1OS(N)(=O)=O)NC(=O)N(Cc1cc(OC)c(OC)c(OC)c1)C2,IC50 [6]: 5.6 µM
–,–,Active,COc1cc2c(cc1O)CCN(Cc1cc(Br)c(OC)c(OC)c1)C2,–

# Further lines, the molecule ahead of its results:
Structure (SMILES),GI50 [1] [µM],GI50 [2] [µM],inhibition [3],also measured
COc1cc2c(cc1OS(N)(=O)=O)NC(=O)N(Cc1cccc(Cl)c1)C2,2.2,3.2,70 to 80%,inhibition [4]: Active
COc1cccc(CN2Cc3cc(OC)c(O)cc3NC2=O)c1,> 100,> 100,–,–
COc1cc2c(cc1OS(N)(=O)=O)NC(=O)N(Cc1ccccc1)C2,> 100,> 100,inactive,–
COc1cc2c(cc1O)NC(=O)N(Cc1ccccc1OC)C2,5.7,2.2,–,–
COc1cc2c(cc1O)NC(=O)N(Cc1ccccc1F)C2,> 100,> 100,–,–
COc1cc2c(cc1O)NC(=O)N(Cc1cccc(OC)c1OC)C2,8.3,8.5,–,–
COc1ccc(/C=C\c2cc(OC)c(OC)c(OC)c2)cc1O [COMBRETASTATIN A4],–,–,–,GI50 [9]: 0.045 µM
COc1cc2c(cc1O)NC(=O)N(Cc1ccccc1)C2,> 100,> 100,–,–
COc1ccc(CN2Cc3cc(OC)c(O)cc3NC2=O)cc1,> 100,> 100,–,–
COc1ccc(OC)c(CN2Cc3cc(OC)c(O)cc3NC2=O)c1,2.3,1.5,inactive,–
COc1cc2c(cc1OS(N)(=O)=O)CCN(Cc1cc(Br)c(OC)c(OC)c1)C2,–,–,45%,–
COc1cc2c(cc1O)NC(=O)N(Cc1ccccc1Cl)C2,5,5.6,–,–
COc1cc2c(cc1O)NC(=O)N(Cc1cccc(Cl)c1)C2,> 100,81,–,–
COc1cc2c(cc1O)NC(=O)N(Cc1ccccc1C)C2,> 100,> 100,–,–
